Measurements taken from ChEMBL document CHEMBL1255546, “Discovery of potent and selective histamine H3 receptor inverse agonists based on the 3,4-dihydro-2H-pyrazino[1,2-a]indol-1-one scaffold” (Bioorg Med Chem Lett, 2010).
pEC50, pIC50, pKi: −log10 of the molar value. Converted amounts (≈) assume the structure as drawn. The source made the active and inactive calls. No cut-off for these calls is given here.

Experiments:
[1] = Intrinsic clearance in human liver microsomes; format: ADME, Microsome
Cytochrome P450 2D6 = Cytochrome P450 2D6 (Homo sapiens, UniProt P10635); assay: Inhibition of CYP2D6; format: ADME
Chain of Cytochrome P450 2D6 (P10635 whole entry): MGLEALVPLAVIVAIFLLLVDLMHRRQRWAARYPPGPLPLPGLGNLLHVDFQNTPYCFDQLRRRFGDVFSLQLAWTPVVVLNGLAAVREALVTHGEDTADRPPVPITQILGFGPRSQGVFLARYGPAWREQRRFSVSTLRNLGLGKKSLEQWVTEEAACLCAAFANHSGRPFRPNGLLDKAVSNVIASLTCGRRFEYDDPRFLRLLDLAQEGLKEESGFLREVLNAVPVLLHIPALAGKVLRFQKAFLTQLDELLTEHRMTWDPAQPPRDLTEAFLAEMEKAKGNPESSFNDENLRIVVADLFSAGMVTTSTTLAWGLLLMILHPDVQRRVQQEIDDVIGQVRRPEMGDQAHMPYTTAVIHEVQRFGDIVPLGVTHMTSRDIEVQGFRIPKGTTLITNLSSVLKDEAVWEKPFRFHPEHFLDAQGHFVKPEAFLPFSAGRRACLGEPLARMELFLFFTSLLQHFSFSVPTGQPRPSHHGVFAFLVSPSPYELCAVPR

[2] = Intrinsic clearance in rat liver microsomes; format: ADME, Microsome
[3] = target: Histamine H1 receptor (Homo sapiens) (UniProt P35367); assay: Displacement of [3H]-mepyramine from human histamine H1 receptor; parameters: concentration or dose not given beside the values; conditions: concentration not given here
Chain of Histamine H1 receptor (Homo sapiens) (P35367 whole entry): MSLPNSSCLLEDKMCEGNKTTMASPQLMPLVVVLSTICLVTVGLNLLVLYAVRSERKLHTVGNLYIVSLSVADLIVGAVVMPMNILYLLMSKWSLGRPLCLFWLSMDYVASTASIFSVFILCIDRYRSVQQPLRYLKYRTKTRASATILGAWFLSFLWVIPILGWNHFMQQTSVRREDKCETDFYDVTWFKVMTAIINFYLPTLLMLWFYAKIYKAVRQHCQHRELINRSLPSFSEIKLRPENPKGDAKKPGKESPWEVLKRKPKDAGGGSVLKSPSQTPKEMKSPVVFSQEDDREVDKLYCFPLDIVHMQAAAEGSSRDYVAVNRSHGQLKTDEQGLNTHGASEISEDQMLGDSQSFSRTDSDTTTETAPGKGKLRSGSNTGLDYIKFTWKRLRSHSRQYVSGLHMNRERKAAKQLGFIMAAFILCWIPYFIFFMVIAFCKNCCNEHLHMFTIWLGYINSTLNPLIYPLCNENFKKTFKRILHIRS
How it was run: (§1)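 Radioligand displacement assays, single determination (n = 1) each: [3H]-mepyramine at H1, [3H]-tiotidine at H2, [3H]-histamine at H4.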

[4] = target: Histamine H4 receptor (Homo sapiens) (UniProt Q9H3N8); assay: Displacement of [3H]-histamine from human histamine H4 receptor; parameters: concentration or dose not given beside the values; conditions: concentration not given here; how it was run: as §1
Histamine H3 receptor [5] = target: T1, Histamine H3 receptor (Homo sapiens, UniProt Q9Y5N1); assay: Inverse agonist activity at human recombinant histamine H3 receptor assessed as effect on [35S]GTPgammaS binding; format: functional
T1 sequence (Q9Y5N1 whole entry): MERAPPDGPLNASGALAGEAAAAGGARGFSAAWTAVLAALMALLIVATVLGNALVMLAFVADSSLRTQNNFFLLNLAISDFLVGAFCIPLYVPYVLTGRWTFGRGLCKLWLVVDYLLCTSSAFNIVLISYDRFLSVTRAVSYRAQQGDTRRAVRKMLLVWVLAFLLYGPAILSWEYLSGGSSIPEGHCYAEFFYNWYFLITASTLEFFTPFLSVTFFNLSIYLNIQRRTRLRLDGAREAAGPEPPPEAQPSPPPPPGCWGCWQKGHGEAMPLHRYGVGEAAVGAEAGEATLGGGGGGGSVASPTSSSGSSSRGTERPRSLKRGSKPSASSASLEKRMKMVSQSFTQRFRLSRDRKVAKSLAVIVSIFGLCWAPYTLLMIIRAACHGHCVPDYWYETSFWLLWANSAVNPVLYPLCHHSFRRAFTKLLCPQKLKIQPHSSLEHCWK

Cytochrome P450 3A4 = Cytochrome P450 3A4 (Homo sapiens, UniProt P08684); assay: Inhibition of CYP3A4; format: ADME
Chain of Cytochrome P450 3A4 (P08684 whole entry): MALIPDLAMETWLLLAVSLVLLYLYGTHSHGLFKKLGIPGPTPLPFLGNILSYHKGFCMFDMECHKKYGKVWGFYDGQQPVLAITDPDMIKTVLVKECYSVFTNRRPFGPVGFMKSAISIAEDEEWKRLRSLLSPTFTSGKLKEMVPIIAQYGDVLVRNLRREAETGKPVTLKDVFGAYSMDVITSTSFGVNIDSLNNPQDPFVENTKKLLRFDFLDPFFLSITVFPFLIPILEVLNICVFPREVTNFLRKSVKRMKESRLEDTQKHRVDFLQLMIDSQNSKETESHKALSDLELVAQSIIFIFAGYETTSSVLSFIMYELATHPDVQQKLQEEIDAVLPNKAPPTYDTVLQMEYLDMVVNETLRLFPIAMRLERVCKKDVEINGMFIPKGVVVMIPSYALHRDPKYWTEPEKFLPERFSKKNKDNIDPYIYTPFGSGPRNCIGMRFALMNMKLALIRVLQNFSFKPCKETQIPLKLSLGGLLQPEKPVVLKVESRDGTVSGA

Histamine H3 receptor [6] = target: T1, Histamine H3 receptor; assay: Displacement of [3H]-RAMH from human histamine H3 receptor
[7] = Lipophilicity, log D of the compound at pH 7.4; format: physicochemical; conditions: buffer
Cytochrome P450 2C9 = Cytochrome P450 2C9 (Homo sapiens, UniProt P11712); assay: Inhibition of CYP2C9; format: ADME
Chain of Cytochrome P450 2C9 (P11712 whole entry): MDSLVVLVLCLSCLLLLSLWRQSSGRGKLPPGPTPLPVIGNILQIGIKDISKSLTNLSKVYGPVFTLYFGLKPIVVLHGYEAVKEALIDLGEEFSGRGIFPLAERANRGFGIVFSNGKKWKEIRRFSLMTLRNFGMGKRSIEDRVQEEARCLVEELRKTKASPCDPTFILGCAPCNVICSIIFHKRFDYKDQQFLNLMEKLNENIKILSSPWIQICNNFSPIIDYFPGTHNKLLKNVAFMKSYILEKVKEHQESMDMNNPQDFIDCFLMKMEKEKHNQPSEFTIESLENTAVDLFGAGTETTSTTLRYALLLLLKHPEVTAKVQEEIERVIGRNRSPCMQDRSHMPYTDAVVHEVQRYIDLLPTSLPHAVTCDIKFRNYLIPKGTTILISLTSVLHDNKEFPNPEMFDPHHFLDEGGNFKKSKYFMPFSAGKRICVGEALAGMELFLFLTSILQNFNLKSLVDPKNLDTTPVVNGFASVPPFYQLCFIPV

[8] = Aqueous solubility of the compound in 0.05 M phosphate buffer at pH 6.5; format: physicochemical
[9] = target: Histamine H2 receptor (Homo sapiens) (UniProt P25021); assay: Displacement of [3H]-tiotidine from human histamine H2 receptor; parameters: concentration or dose not given beside the values; conditions: concentration not given here; how it was run: as §1
Chain of Histamine H2 receptor (Homo sapiens) (P25021 whole entry): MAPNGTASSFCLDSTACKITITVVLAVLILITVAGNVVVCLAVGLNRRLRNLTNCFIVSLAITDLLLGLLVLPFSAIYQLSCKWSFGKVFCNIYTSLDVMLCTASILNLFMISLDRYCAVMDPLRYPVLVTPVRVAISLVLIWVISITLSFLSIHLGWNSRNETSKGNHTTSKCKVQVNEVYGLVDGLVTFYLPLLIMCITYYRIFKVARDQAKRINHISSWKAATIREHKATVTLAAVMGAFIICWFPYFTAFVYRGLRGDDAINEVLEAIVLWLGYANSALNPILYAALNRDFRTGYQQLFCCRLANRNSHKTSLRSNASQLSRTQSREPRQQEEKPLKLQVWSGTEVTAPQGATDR

Rattus norvegicus [10] = assay: Inhibition of water intake in rat dipsogenia model at 10 mg/kg, po; format: functional, organism-based; parameters: dose 10 mg/kg
Rattus norvegicus [11] = assay: Toxicity in rat assessed as change in behavioral effect at 10 mg/kg, po measured for 1 hr; format: organism-based; parameters: dose 10 mg/kg, route oral; conditions: in vivo
Rattus norvegicus [12] = assay: Inhibition of (R)-alpha-methyl histamine-induced increased water intake in rat dipsogenia model at 10 mg/kg, po; format: functional
Histamine H3 receptor [13] = target: T2, Histamine H3 receptor (Rattus norvegicus, UniProt Q9QYN8); assay: Inverse agonist activity at rat histamine H3 receptor; format: functional
T2 sequence (Q9QYN8 whole entry): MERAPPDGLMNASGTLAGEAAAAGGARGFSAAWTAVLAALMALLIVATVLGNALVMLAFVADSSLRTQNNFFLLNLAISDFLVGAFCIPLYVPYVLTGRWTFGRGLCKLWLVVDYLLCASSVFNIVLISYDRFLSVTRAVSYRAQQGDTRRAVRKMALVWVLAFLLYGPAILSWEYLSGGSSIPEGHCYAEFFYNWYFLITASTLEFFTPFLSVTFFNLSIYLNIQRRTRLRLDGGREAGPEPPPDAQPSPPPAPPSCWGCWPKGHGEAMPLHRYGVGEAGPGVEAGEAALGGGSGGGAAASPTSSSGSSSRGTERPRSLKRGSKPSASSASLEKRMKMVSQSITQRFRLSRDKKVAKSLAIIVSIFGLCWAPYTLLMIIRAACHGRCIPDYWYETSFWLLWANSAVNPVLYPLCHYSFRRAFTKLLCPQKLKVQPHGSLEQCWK

Histamine H3 receptor [14] = target: T2, Histamine H3 receptor; assay: Binding affinity to rat histamine H3 receptor
Histamine H3 receptor [15] = target: T1, Histamine H3 receptor; conditions: 3 uM

Row | SMILES | microsomal CLint [1] | pIC50 (Cytochrome P450 2D6) | microsomal CLint [2] | inhibition [3] | inhibition [4] | pEC50 (Histamine H3 receptor [5]) | pIC50 (Cytochrome P450 3A4) | pKi (Histamine H3 receptor [6]) | logD [7] | pIC50 (Cytochrome P450 2C9) | solubility [8] | inhibition [9] | pEC50 (Histamine H3 receptor [13]) | pKi (Histamine H3 receptor [14]) | inhibition (Histamine H3 receptor [15]) | inhibition (Rattus norvegicus [10]) | Activity (Rattus norvegicus [11]) | inhibition in vivo at 10 mg/kg (Rattus norvegicus [12])
1 | C[C@H]1CCCN1CCCOc1ccc2c(c1)cc1n2CCNC1=O |  |  |  | 11% | 4% | 6.85 |  | 7.68 |  |  |  | 10% |  |  |  |  |  | 
2 | C[C@H]1CC[C@H](C)N1CCCOc1ccc2c(c1)cc1n2CCNC1=O |  |  |  | 16% | 6% | 7.62 |  | 7.96 |  |  |  | 17% |  |  |  |  |  | 
3 | CC(C)N1CCC(Oc2ccc3c(c2)cc2n3CCCN(CC3CC3)C2=O)CC1 |  |  |  | 5% | -7% | 7.44 |  |  |  |  |  | 15% |  |  |  |  |  | 
4 | CC(C)N1CCC(Oc2ccc3c(c2)cc2n3CCN(Cc3ccccc3F)C2=O)CC1 |  |  |  | 16% | 1% | 7.55 |  | 8.22 |  |  |  | 6% |  |  |  |  |  | 
5 | C[C@@H]1CCCN1CCCOc1ccc2c(c1)cc1n2CCNC1=O |  | < 4.30 | 37 µL/min/mg | 13% | -4% | 8.40 | < 4.30 | 8.15 | 0.13 | < 4.30 | > 436 µg/mL | 4% |  |  |  |  |  | 
6 | CC(C)N1CCC(Oc2ccc3c(c2)cc2n3CCN(Cc3cccnc3)C2=O)CC1 |  |  |  | 3% | 3% | 7.89 |  | 8.30 |  |  |  | 3% |  |  |  |  |  | 
7 | CC(C)N1CCC(Oc2ccc3c(c2)cc(C(=O)N2CCC(F)(F)CC2)n3C(C)C)CC1 | 4 µL/min/mg | 5.30 | 12 µL/min/mg | 9% | 7% | 8.70 | < 4.30 | 8.70 | 1.67 | < 4.30 | > 589 µg/mL | -6% |  |  |  |  |  | 
8 | CC(C)N1CCC(Oc2ccc3c(c2)cc2n3CCN(Cc3cccc(F)c3)C2=O)CC1 |  |  |  | 24% | 4% | 7.64 |  | 7.85 |  |  |  | 21% |  |  |  |  |  | 
9 | CC(C)N1CCC(Oc2ccc3c(c2)cc2n3CCN(Cc3ccncc3)C2=O)CC1 | 8 µL/min/mg | < 4.30 | 27 µL/min/mg | 4% | 3% | 7.92 | 5.22 | 8.30 | 0.64 | < 4.30 | > 456 µg/mL |  |  |  |  |  |  | 
10 | CC(C)N1CCC(Oc2ccc3c(c2)cc2n3CCN(CC(F)(F)F)C2=O)CC1 |  |  |  | -1% | -4% | 7.40 |  | 7.47 |  |  |  | -6% |  |  |  |  |  | 
11 | CC(C)N1CCC(Oc2ccc3[nH]c4c(c3c2)CCNC4=O)CC1 |  |  |  |  |  |  |  | < 5.52 |  |  |  |  |  |  | 35% |  |  | 
12 | CC(C)N1CCC(Oc2cc3cc4n(c3cc2Br)[C@@H](C)CN(CC2CC2)C4=O)CC1 | 7 µL/min/mg | < 4.30 | 20 µL/min/mg | 10% | 1% | 8.70 | < 4.30 | 8.70 | 2.32 | < 4.30 | 506 µg/mL (≈ 1070 µM) | -3% |  |  |  |  |  | 
13 | COCCN1CCn2c(cc3cc(OC4CCN(C(C)C)CC4)ccc32)C1=O |  |  |  |  | 0% | 7.29 |  | 7.72 |  |  |  | 6% |  |  |  |  |  | 
14 | O=C1NCCn2c1cc1cc(OCCCN3CCCCC3)ccc12 |  |  |  | 33% | 8% | 7.13 |  | 7.74 |  |  |  | 45% |  |  |  |  |  | 
15 | CC(C)N1CCC(Oc2ccc3c(c2)cc2n3CCN(Cc3ccccn3)C2=O)CC1 |  |  |  | 6% | -3% | 7.85 |  | 8.22 |  |  |  | 4% |  |  |  |  |  | 
16 | CC(C)N1CCC(Oc2ccc3c(c2)cc2n3CCN(Cc3ccc(F)cc3)C2=O)CC1 | 5 µL/min/mg | 4.46 | 17 µL/min/mg | 17% | 1% | 7.85 | < 4.30 | 8.15 | 2.06 | < 4.30 | 382 µg/mL (≈ 877 µM) | -3% |  |  |  |  |  | 
17 | O=C1NCCn2c1cc1cc(OC3CCN(CC4CC4)CC3)ccc12 |  |  |  | -4% | 3% |  |  | 6.89 |  |  |  | 9% |  |  |  |  |  | 

Further lines, with some results ahead:

Row | microsomal CLint [1] | pIC50 (Cytochrome P450 2D6) | microsomal CLint [2] | inhibition [3] | inhibition [4] | pEC50 (Histamine H3 receptor [5]) | pIC50 (Cytochrome P450 3A4) | pKi (Histamine H3 receptor [6]) | logD [7] | pIC50 (Cytochrome P450 2C9) | solubility [8] | inhibition [9] | pEC50 (Histamine H3 receptor [13]) | pKi (Histamine H3 receptor [14]) | inhibition (Histamine H3 receptor [15]) | SMILES | inhibition (Rattus norvegicus [10]) | Activity (Rattus norvegicus [11]) | inhibition in vivo at 10 mg/kg (Rattus norvegicus [12])
18 | 1 µL/min/mg | 5.40 | 70 µL/min/mg | 1% | 6% | 7.42 | < 4.30 | 7.60 | -0.05 | < 4.30 | > 436 µg/mL |  |  |  |  | CC(C)N1CCC(Oc2ccc3c(c2)cc2n3CCNC2=O)CC1 |  |  | 
19 | 4 µL/min/mg | < 4.30 |  | 11% | 10% | 7.03 | 4.59 | 7.38 | 0.28 | < 4.30 | 345 µg/mL (≈ 1010 µM) | 9% |  |  |  | CC(C)N1CCC(Oc2ccc3c(c2)cc2n3[C@@H](C)CNC2=O)CC1 |  |  | 
20 | 7 µL/min/mg | < 4.30 | 10 µL/min/mg | 2% | 7% | 7.34 | < 4.30 | 8.05 | 0.28 | < 4.30 | 284 µg/mL (≈ 832 µM) | 13% |  |  |  | CC(C)N1CCC(Oc2ccc3c(c2)cc2n3C[C@@H](C)NC2=O)CC1 |  |  | 
21 | 6 µL/min/mg | < 4.30 | 10 µL/min/mg | 3% | 12% | 7.74 | < 4.30 | 8.30 | 1.4 | < 4.30 | > 441 µg/mL | 8% | 7.74 | 7.92 |  | CC(C)N1CCC(Oc2ccc3c(c2)cc2n3C[C@@H](C)N(CC3CC3)C2=O)CC1 | inactive | Non-toxic | 64%
22 |  | < 4.30 | 28 µL/min/mg | 3% | -3% | 7.59 | < 4.30 | 7.77 | 0.07 | < 4.30 | > 455 µg/mL | 9% |  |  |  | CC(C)N1CCC(Oc2ccc3c(c2)cc2n3CCCNC2=O)CC1 |  |  | 
23 |  |  |  | -6% | -6% | 7.60 |  | 7.57 |  |  |  | -2% |  |  |  | CC(C)N1CCC(Oc2ccc3c(c2)cc2n3CCN(C(C)C)C2=O)CC1 |  |  | 
24 | 9 µL/min/mg | 6.05 | 11 µL/min/mg | -1% | -5% | 7.25 | < 4.30 | 7.34 | -0.25 | < 4.30 | > 406 µg/mL | 14% |  |  |  | CC(C)N1CCC(Oc2ccc3c(c2)cc2n3CCN(CCO)C2=O)CC1 |  |  | 
25 |  | 4.66 | 29 µL/min/mg | -4% | 9% | 7.54 | < 4.30 | 7.59 | 0.23 | < 4.30 | > 455 µg/mL | 10% |  |  |  | CC(C)N1CCC(Oc2ccc3c(c2)cc2n3[C@H](C)CNC2=O)CC1 |  |  | 
26 | 1 µL/min/mg | 4.82 | 23 µL/min/mg | -4% | 0% | 7.32 | < 4.30 | 7.51 | 0.13 | < 4.30 | > 455 µg/mL | 11% |  |  |  | CC(C)N1CCC(Oc2ccc3c(c2)cc2n3CCN(C)C2=O)CC1 |  |  | 
27 | 1 µL/min/mg | < 4.30 | 12 µL/min/mg |  | -10% | 8.40 | < 4.30 | 8.40 | 1.13 | < 4.30 | > 526 µg/mL | 18% |  |  |  | CC(C)N1CCC(Oc2cc3cc4n(c3cc2Br)[C@@H](C)CNC4=O)CC1 |  |  | 
28 | 14 µL/min/mg | < 4.30 | 9 µL/min/mg |  | 7% | 7.55 | < 4.30 | 8.05 | 1.09 | < 4.30 | > 508 µg/mL | 6% |  |  |  | CC(C)N1CCC(Oc2ccc3c(c2)cc2n3CCN(CC3CC3)C2=O)CC1 |  |  | 
29 | 3 µL/min/mg | < 4.30 |  | -2% | 15% | 7.85 | < 4.30 | 8.22 | 0.23 | < 4.30 | > 455 µg/mL | 26% |  |  |  | CC(C)N1CCC(Oc2ccc3c(c2)cc2n3C[C@H](C)NC2=O)CC1 |  |  | 
